Data on 18 compounds can be found in ChEMBL document CHEMBL3352355, “Synthesis of novel polysubstituted (2SR,4RS)-2-heteroaryltetrahydro-1,4-epoxy-1-benzazepines and cis-2-heteroaryl-4-hydroxytetrahydro-1H-1-benzazepines as antiparasitic agents” (Eur J Med Chem, 2014).

Usually IC50 stands for the concentration at which inhibition is half-maximal. In general, CC50 refers to the concentration giving 50% cytotoxicity.

A short description of series [1]: Selectivity index, ratio of CC50 for human THP1 cells to IC50 for promastigote stage of Leishmania infantum. It counts as functional, THP-1. In outline: (§1)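 Selectivity index was calculated as CC50 in Vero (T. cruzi) or THP-1 (L. infantum) cells divided by parasite IC50. Both values came from 72 h mammalian-cell MTT assays and the parasite assays; SI ≥ 3 was defined as parasite-selective.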

Series [2] concerns Leishmania infantum. In words: Antiparasitic activity against amastigote stage of Leishmania infantum infected in THP1 cells assessed as parasite growth inhibition after 24 hrs by hemocytometery. The conditions noted are these: Leishmania infantum, THP-1, 24 h; read-out: IC50. It is filed as functional, organism-based, THP-1. In outline:
(§2)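 Host cells were Vero for T. cruzi (infected with tissue-derived trypomastigotes) and THP-1 (PMA-transformed, 10 ng/mL) for L. (L.) infantum (infected with late-phase promastigotes), at 1:10 cell:parasite for 24 h. Serial dilutions were given as two doses, the second on day 3 with a medium change. Read-out was % infected cells on methanol-fixed, Giemsa-stained slides (300 cells). IC50 came from sigmoidal regression; experiments in duplicate, concentrations in triplicate.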

Series [3] has as its system Trypanosoma cruzi. In words: Antiparasitic activity against epimastigote stage of Trypanosoma cruzi infected in Vero cells assessed as parasite growth inhibition […] by hemocytometery. It counts as functional, organism-based. In a few lines: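 Exponential-phase T. cruzi Sylvio X10 epimastigotes (LIT medium with hiFCS) or L. (L.) infantum MHOM/BR/74/PP75 promastigotes (RPMI 1640, hemin, HEPES, 10% hiFCS) were exposed to threefold serial dilutions (0.3–300 µg/mL) for 72 h at 28 °C. Viable parasites were counted by hemocytometer with 0.25% eosin yellow. IC50 came from sigmoidal regression, given as mean ± SD.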

Series [4] concerns Leishmania infantum. In words: Antiparasitic activity against promastigote stage of Leishmania infantum assessed as parasite growth inhibition after 72 hrs by hemocytometery.
Series [5] can be described thus: Cytotoxicity against African green monkey Vero cells. It is filed as cell-based. Particulars: chlorocebus sabaeus. In a few lines: (§3)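 Vero monolayers or THP-1 cells (made adherent with 10 ng/mL PMA), in RPMI 1640 with 10% hiFCS, were exposed to compound (0.3–300 µg/mL) for 72 h at 37 °C, 5% CO2. Viability was measured by MTT, with formazan dissolved in DMSO and read at 580 nm. % cytotoxicity was calculated against untreated cells; CC50 came from sigmoidal regression, given as mean ± SD.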

Series [6] deals with Trypanosoma cruzi. In words: Antiparasitic activity against amastigote stage of Trypanosoma cruzi infected in Vero cells assessed as parasite growth inhibition after 24 hrs by hemocytometery. It is filed as functional, organism-based. The conditions noted are these: Trypanosoma cruzi, Vero, 24 h; read-out: IC50. In outline:
as §2

Series [7] is described as follows: Cytotoxicity against human THP1 cells. It counts as cell-based. The conditions noted are these: THP-1 cells. In outline: as §3
Series [8] in a line: Selectivity index, ratio of CC50 for African green monkey Vero cells to IC50 for epimastigote stage of Trypanosoma cruzi. It is filed as functional. In outline:
as §1

The nature of series [9]: Selectivity index, ratio of CC50 for African green monkey Vero cells to IC50 for amastigote stage of Trypanosoma cruzi. It is filed as functional. In outline:
as §1

Regarding `Cn1cccc1[C@@H]1C[C@H]2Cc3cc(F)ccc3N1O2` (mixture of isomers), the “Selectivity Index” value in [1] turned out to be 6.9; in series [8] it was 1.3. The IC50 in the series with Leishmania infantum [2] is greater than 387 µM; with Trypanosoma cruzi [3], 414 µM; with Leishmania infantum [4] it was 316 µM; in the series on Trypanosoma cruzi [6], greater than 387 µM. For the same compound, the CC50 in [5] was 533 µM; in series [7], 2180 µM.
Consider `Cc1ccc([C@@H]2C[C@H]3Cc4cc(Cl)ccc4N2O3)s1` (racemic), for which the results for the “Selectivity Index” value in [1], in [9] and in series [8] were greater than 63.8, 11.3 and 46.1, respectively. The IC50 in the series with Leishmania infantum [2] was greater than 344 µM; with Trypanosoma cruzi [3], 24.8 µM; in the series with Leishmania infantum [4] it was 32.3 µM; in the series on Trypanosoma cruzi [6] it was 101 µM. Further, the CC50 in [5] is 1140 µM; in [7], greater than 2060 µM.
As to `O=[N+]([O-])c1ccc([C@@H]2C[C@H]3Cc4ccccc4N2O3)o1` (racemic), the “Selectivity Index” value in series [1] worked out at 2.2; in series [8], 1. In addition, the IC50 was greater than 368 µM in the series on Leishmania infantum [2], 53 µM with Trypanosoma cruzi [3], 107 µM with Leishmania infantum [4] and greater than 122 µM in the series on Trypanosoma cruzi [6]. The half-maximal cytotoxic concentration (CC50) in series [5] turned out to be 51.4 µM; in series [7], 234 µM.
As to `Clc1ccc2c(c1)C[C@@H]1C[C@@H](c3cccs3)N2O1` (racemic), the entries for the “Selectivity Index” value in series [1] and in [8] were greater than 17.5 and greater than 14.2, respectively. The IC50 was greater than 120 µM with Leishmania infantum [2], 25.4 µM in the series with Trypanosoma cruzi [3], 20.7 µM in the series on Leishmania infantum [4] and greater than 120 µM in the series on Trypanosoma cruzi [6]. In addition, the CC50 in series [5] and in series [7] was greater than 361 µM each time.
For `FC(F)(F)Oc1ccc2c(c1)C[C@@H]1C[C@@H](c3ccoc3)N2O1` (racemic), the “Selectivity Index” value is listed as greater than 76.6 in [1] and 0.9 in series [8]. Moreover, the IC50 in the series on Leishmania infantum [2] is greater than 322 µM; in the series on Trypanosoma cruzi [3], 192 µM; with Leishmania infantum [4] it was 25.2 µM; with Trypanosoma cruzi [6], greater than 107 µM. In addition, the results for the CC50 in [5] and in series [7] were 180 µM and greater than 1930 µM, respectively.
Regarding `O=[N+]([O-])c1ccc([C@@H]2C[C@H]3Cc4cc(OC(F)(F)F)ccc4N2O3)o1` (racemic), in [1], the “Selectivity Index” value is reported as 6.1. Further, the IC50 in the series with Leishmania infantum [2] was greater than 281 µM; in the series with Trypanosoma cruzi [3], greater than 843 µM; in the series on Leishmania infantum [4], 66.6 µM; with Trypanosoma cruzi [6], greater than 281 µM. The values for the CC50 in series [5] and in [7] were 214 µM and 404 µM, respectively.
As for `O[C@@H]1Cc2cc(F)ccc2N[C@H](c2cccs2)C1` (relative stereo), the “Selectivity Index” value is 1.6 in series [1] and 0.3 in [8]. Moreover, the IC50 was greater than 380 µM with Leishmania infantum [2], 764 µM in the series on Trypanosoma cruzi [3], 120 µM in the series on Leishmania infantum [4] and greater than 380 µM with Trypanosoma cruzi [6]. For the same compound, the CC50 was 218 µM in series [5] and 190 µM in series [7].
`CC1CS(=O)(=O)CCN1/N=C/c1ccc([N+](=O)[O-])o1` (stereo not given) [NIFURTIMOX]: the IC50 with Trypanosoma cruzi [3] is 4 µM; in the series on Trypanosoma cruzi [6], 1.6 µM. In series [5], this compound registered a half-maximal cytotoxic concentration (CC50) of 67.5 µM. The results for the “Selectivity Index” value in [9] and in [8] were 43 and 17, respectively.
Regarding `Cc1ccc([C@@H]2C[C@H]3Cc4cc(OC(F)(F)F)ccc4N2O3)s1` (racemic), the “Selectivity Index” value in series [1] turned out to be 26.8; in series [8], 3.9. Also, the IC50 is greater than 293 µM with Leishmania infantum [2], 43.9 µM in the series on Trypanosoma cruzi [3], 10.5 µM with Leishmania infantum [4] and greater than 293 µM in the series with Trypanosoma cruzi [6]. Besides, the values for the half-maximal cytotoxic concentration (CC50) in series [5] and in series [7] were 170 µM and 282 µM, respectively.
`O[C@@H]1Cc2cc(OC(F)(F)F)ccc2N[C@H](c2ccoc2)C1` (relative stereo): the “Selectivity Index” value in series [1] came to 10.7; in [8], 0.2. The IC50 in the series with Leishmania infantum [2] was greater than 106 µM; with Trypanosoma cruzi [3], 602 µM; in the series on Leishmania infantum [4], 43.1 µM; in the series on Trypanosoma cruzi [6], greater than 106 µM. Moreover, the CC50 in series [5] was 95.4 µM; in series [7], 460 µM.
In the case of `Cc1ccc([C@@H]2C[C@H]3Cc4cc(F)ccc4N2O3)s1` (racemic), the “Selectivity Index” value came to 2.5 in series [1] and 30.6 in series [8]. Besides, the IC50 was greater than 121 µM with Leishmania infantum [2], 30.9 µM in the series on Trypanosoma cruzi [3], 92 µM in the series with Leishmania infantum [4] and greater than 364 µM in the series on Trypanosoma cruzi [6]. Besides, the 50% cytotoxic concentration (CC50) worked out at 944 µM in [5] and 234 µM in [7].
For `Clc1ccc2c(c1)C[C@@H]1C[C@@H](c3ccco3)N2O1` (racemic), the figures for the “Selectivity Index” value in [1] and in [8] were greater than 24.3 and 6.7, respectively. Also, the concentration for half-maximal inhibition (IC50) is greater than 128 µM in the series on Leishmania infantum [2], 53.1 µM with Trypanosoma cruzi [3] and 47.3 µM in the series on Leishmania infantum [4]. Further, the CC50 is 353 µM in series [5] and greater than 1150 µM in [7].
Turning to `Fc1ccc2c(c1)C[C@@H]1C[C@@H](c3ccoc3)N2O1` (racemic), the “Selectivity Index” value in series [1] is 11.9; in [8], greater than 8.1. Further, the IC50 is greater than 408 µM in the series on Leishmania infantum [2], 151 µM with Trypanosoma cruzi [3], 103 µM with Leishmania infantum [4] and greater than 408 µM in the series with Trypanosoma cruzi [6]. For the same compound, the 50% cytotoxic concentration (CC50) in series [5] and in [7] was greater than 1220 µM throughout.
On to `O[C@@H]1Cc2cc(Cl)ccc2N[C@H](c2cccs2)C1` (relative stereo), for which the entries for the “Selectivity Index” value in [1] and in series [8] were 2.3 and 1.7, respectively. The IC50 in the series with Leishmania infantum [2] is greater than 119 µM; with Trypanosoma cruzi [3], 95.1 µM; with Leishmania infantum [4] it was 49.5 µM; with Trypanosoma cruzi [6], greater than 119 µM. The CC50 was 164 µM in series [5] and 115 µM in [7].
Turning to `c1coc([C@@H]2C[C@H]3Cc4ccccc4N2O3)c1` (racemic), the figures for the “Selectivity Index” value in series [1] and in series [8] were 14.7 and 6.8, respectively. The IC50 in the series on Leishmania infantum [2] was greater than 440 µM; with Trypanosoma cruzi [3], 229 µM; with Leishmania infantum [4] it was 45.3 µM; in the series with Trypanosoma cruzi [6], greater than 440 µM. For the same compound, the CC50 in series [5] stood at 1560 µM; in series [7], 663 µM.
With `Cc1ccsc1[C@@H]1C[C@H](O)Cc2ccccc2N1` (relative stereo), the “Selectivity Index” value in series [1] is 3.7; in series [8], 4.3. Further, the half-inhibitory concentration (IC50) in the series on Leishmania infantum [2] was greater than 128 µM; in the series on Trypanosoma cruzi [3] it was 143 µM; in the series with Leishmania infantum [4] it was 156 µM; in the series on Trypanosoma cruzi [6] it was greater than 128 µM. Further, the CC50 in series [5] is 616 µM; in series [7], 579 µM.
For `Cc1ccc([C@@H]2C[C@H](O)Cc3cc(Cl)ccc3N2)s1` (relative stereo), the “Selectivity Index” value is given as greater than 31.8 in series [1] and 10.5 in series [8]. Further, the IC50 was greater than 341 µM in the series on Leishmania infantum [2], 14.6 µM in the series on Trypanosoma cruzi [3], 64.4 µM in the series with Leishmania infantum [4] and greater than 114 µM in the series with Trypanosoma cruzi [6]. Moreover, the CC50 in series [5] was 154 µM; in [7] it was greater than 2050 µM.
Regarding `Cc1ccc([C@@H]2C[C@H]3Cc4cc(F)ccc4N2O3)o1` (racemic), the “Selectivity Index” value in series [1] is 3.3; in [8], 5.6. In addition, the IC50 in the series with Leishmania infantum [2] is greater than 128 µM; with Trypanosoma cruzi [3], 192 µM; with Leishmania infantum [4], 102 µM; with Trypanosoma cruzi [6], greater than 386 µM. Further, the cytotoxic concentration (CC50) came out at 1080 µM in series [5] and 338 µM in series [7].
